Source: ChEMBL document CHEMBL2034955, “Thieno[3,2-b]thiophene-2-carboxylic acid derivatives as GPR35 agonists” (Bioorg Med Chem Lett, 2012)
pEC50: −log10 of the molar value. Active and inactive are the calls of the source. No cut-off for these calls is given here.

Experiments:
[1] = molecular target: T1, G-protein coupled receptor 35 (Homo sapiens, UniProt Q9HC97); test: Agonist activity at GPR35 in human HT-29 cells by dynamic mass redistribution assay; format: functional, cell-based; settings: for pEC50: read-out: EC50
T1 sequence (Q9HC97 whole entry, the tested form may be a part): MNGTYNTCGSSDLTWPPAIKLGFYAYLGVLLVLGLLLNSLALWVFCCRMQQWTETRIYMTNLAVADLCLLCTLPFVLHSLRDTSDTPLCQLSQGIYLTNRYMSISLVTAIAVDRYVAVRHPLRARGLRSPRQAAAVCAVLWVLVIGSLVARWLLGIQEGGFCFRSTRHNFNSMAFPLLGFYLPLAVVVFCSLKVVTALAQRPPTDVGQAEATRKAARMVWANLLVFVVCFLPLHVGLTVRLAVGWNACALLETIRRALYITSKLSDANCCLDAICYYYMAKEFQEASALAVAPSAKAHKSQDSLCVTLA

[2] = molecular target: T1, G-protein coupled receptor 35; test: Agonist activity at GPR35 in human U20S cells expressing beta-lactamase and Gal4-VP16 transcription factor assessed as beta arrestin translocation after 5 hrs by Tango assay; format: functional, cell-based, U2OS; settings: for pEC50: read-out: EC50
How it was run: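 Tango GPR35-bla U2OS cells seeded at 10,000/well and cultured overnight in DMEM with 10% dialyzed FBS. Ligand stimulation 5 h at 37 °C/5% CO2, then LiveBLAzer FRET B/G substrate loading for 2 h. EC50 from monophasic sigmoidal fit. Two independent runs, each in duplicate (n = 4).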

[3] = molecular target: T1, G-protein coupled receptor 35; test: Agonist activity at GPR35 in human HT-29 cells by dynamic mass redistribution assay relative to zaprinast; format: functional, cell-based
[4] = molecular target: T1, G-protein coupled receptor 35; test: Agonist activity at GPR35 in human U2OS cells expressing beta-lactamase and Gal4-VP16 transcription factor assessed as beta arrestin translocation after 5 hrs by Tango assay relative to zaprinast; format: functional, cell-based
How it was run: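 Tango GPR35-bla U2OS cells seeded at 10,000/well and cultured overnight in DMEM with 10% dialyzed FBS. Ligand stimulation 5 h at 37 °C/5% CO2, then LiveBLAzer FRET B/G substrate loading for 2 h. […] EC50 from monophasic sigmoidal fit. Two independent runs, each in duplicate (n = 4).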

[5] = molecular target: T1, G-protein coupled receptor 35; test: Agonist activity at GPR35 in human HT-29 cells assessed as receptor internalization at 12.5 uM after 1 hr by confocal microscopy; format: functional, cell-based
How it was run: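 HT-29 cells treated 1 h with agonist in assay vehicle containing 0.1% DMSO (vehicle control), then permeabilized and immunostained with anti-GPR35 plus fluorescent secondary antibody. Internalization judged from confocal fluorescence images.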

[6] = molecular target: T1, G-protein coupled receptor 35; test: Agonist activity at GPR35 in human U20S cells expressing beta-lactamase and Gal4-VP16 transcription factor assessed as beta arrestin translocation at 100 uM after 5 hrs by Tango assay in the presence of ML-145; format: functional, cell-based; settings: U2OS
How it was run: (§1)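 Tango antagonist format in GPR35-bla U2OS cells. Agonist at a fixed dose was combined with varying ML-145 doses, followed by 5 h stimulation at 37 °C and 2 h FRET B/G substrate loading. Coumarin/fluorescein ratio read out, with IC50 derived. Two independent runs, each in duplicate (n = 4).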

[7] = molecular target: T1, G-protein coupled receptor 35; test: Agonist activity at GPR35 in human U20S cells expressing beta-lactamase and Gal4-VP16 transcription factor assessed as beta arrestin translocation at 64 uM after 5 hrs by Tango assay in the presence of ML-145; format: functional, cell-based; settings: U2OS; how it was run: as §1
[8] = molecular target: T1, G-protein coupled receptor 35; test: Agonist activity at GPR35 in human HT-29 cells at 250 nM by dynamic mass redistribution assay in presence of CID 2745687; format: functional, cell-based
How it was run: (§2)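 Native HT-29 cells seeded at 32,000/well and cultured overnight to confluence in McCoy's 5a with 10% FBS at 37 °C/5% CO2, washed twice and held in 1x HBSS for 1 h. CID 2745687 was pre-incubated 10 min at varying doses, then agonist added at a fixed dose. DMR amplitude read 10 min poststimulation, background corrected. Two independent runs, each in duplicate (n = 4).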

[9] = molecular target: T1, G-protein coupled receptor 35; test: Agonist activity at GPR35 in human U20S cells expressing beta-lactamase and Gal4-VP16 transcription factor assessed as beta arrestin translocation at 20 uM after 5 hrs by Tango assay in the presence of ML-145; format: functional, cell-based; settings: U2OS; how it was run: as §1
[10] = molecular target: T1, G-protein coupled receptor 35; test: Agonist activity at GPR35 in human HT-29 cells at 125 nM by dynamic mass redistribution assay in presence of CID 2745687; format: functional, cell-based; how it was run: as §2
[11] = molecular target: T1, G-protein coupled receptor 35; test: Agonist activity at GPR35 in human U20S cells expressing beta-lactamase and Gal4-VP16 transcription factor assessed as beta arrestin translocation at 10 uM after 5 hrs by Tango assay in the presence of ML-145; format: functional, cell-based; settings: U2OS; how it was run: as §1
[12] = molecular target: T1, G-protein coupled receptor 35; test: Agonist activity at GPR35 in human HT-29 cells at 2 uM by dynamic mass redistribution assay in presence of CID 2745687; format: functional, cell-based; how it was run: as §2

Row | pEC50 [1] | pEC50 [2] | Efficacy [3] [pm] | Efficacy [4] [%] | also measured | SMILES
1 | 5.28 | 4.06 | 290 | 77 | – | Cc1c(C(=O)O)n(C)c2c(Br)csc12
2 | 6.62 | 4.93 | 223 | 118 | Activity [5]: Active | Cc1c(C(=O)O)sc2c(-c3cccnc3)csc12
3 | 5.58 | 3.30 | 246 | 46 | – | O=C(O)c1sc2c(Br)csc2c1C1CC1
4 | – | – | – | – | EC50 ([1]; ht-29): Not Active; EC50 ([2]; u2os): Not Active | CCOC(=O)c1sc2c(Br)c(Br)sc2c1C(F)(F)F
5 | 6.29 | 4.51 | 230 | 52 | – | O=C(O)c1sc2c(Br)c(Br)sc2c1C(F)(F)F
6 | 6.59 | 4.75 | 232 | 107 | Activity [6]: inactive | Cc1c(C(=O)O)sc2c(-c3ccsc3)csc12
7 | 5.08 | 3.92 | 228 | 35 | – | Cc1c(C(=O)O)[nH]c2c(C3CC3)csc12
8 | 4.93 | 3.95 | 222 | 24 | – | Cc1c(C(=O)O)[nH]c2c(Br)csc12
9 | 6.20 | 4.57 | 210 | 120 | Activity [7]: inactive | Cc1c(C(=O)O)[nH]c2c(-c3cccnc3)csc12
10 | – | < 3.30 | 202 | > 60 | pEC50 ([1]; ht-29): 3.82 | O=C(O)c1cc(=O)c2ccccc2[nH]1 [TRANSTORINE]
11 | 5.83 | 4.26 | 257 | 102 | – | C#Cc1csc2c(C)c(C(=O)O)sc12
12 | 6.43 | 4.28 | 180 | 102 | – | Cc1c(C(=O)O)sc2c(-c3cn[nH]c3)csc12
13 | 6.02 | 4.28 | 262 | 101 | – | Cc1c(C(=O)O)sc2c(C3CC3)csc12
14 | 7.21 | 5.08 | 290 | 113 | Activity [1]: Dose-dependent effect; Activity [8]: inactive; Activity [9]: inactive | Cc1c(C(=O)O)sc2c(Br)csc12
15 | 5.99 | 4.41 | 262 | 68 | – | O=C(O)c1sc2c(Br)csc2c1Cl
16 | 7.80 | 5.61 | 228 | 96 | Activity [1]: Dose-dependent effect; Activity [10]: inactive; Activity [11]: inactive | O=C(O)c1sc2c(Br)c(Br)sc2c1O
17 | 5.01 | 3.47 | 159 | 64 | – | O=C(O)c1sc2ccsc2c1O
18 | 5.89 | 4.65 | 268 | 52 | – | Cc1sc2c(C)c(C(=O)O)sc2c1Br
19 | 6.15 | 4.44 | 232 | 52 | Activity [1]: Dose-dependent effect; Activity [12]: inactive | Cc1c(C(=O)O)sc2c(Br)c(Br)sc12
